Screening results from PubChem.
Tn6 DDE FP: DD(E)-Tn6 binding inhibition, primary FP screen | P02675 | Fibrin DD(E) TRITC-Tn6 fluorescence polarization displacement | inhibition, % at 8.3 µM | 0.21% of 370,000 active | AID 720509;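 active = inhibition above a per-campaign cutoff: mean of compounds within control limits plus 3 SD, cut at about 15% in these data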
MT1-MMP act inh: inhibitors of human MT1-MMP activation; P50281; HT1080 RFP-PRO-GFP cells, GFP/RFP ratio fluorescence, overnight; percent of plate control window, DMSO zero; GFP/RFP ratio change, % at 20 µM; 0.061% of 360,000 active;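 active = GFP/RFP ratio change of at least 30% with cell ATP level not reduced by more than half and red fluorescence within 50% of control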
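Compound: 20 µM single dose, 1% DMSO / System: HT1080 RFP-PRO-GFP cells / Controls: DMSO and RFP-L50D-GFP cell wells / Read-out basis: GFP/RFP fluorescence ratio / Schedule: overnight compound exposure at 37 °C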
ADAM17 inh: inhibits human ADAM17. P78536. recombinant ADAM17, EDANS/DABCYL FRET peptide cleavage. inhibition, % at 6.95 µM. 0.83% of 370,000 active;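 active = inhibition above the mean of compounds lying between control limits plus 3 SD, set per campaign, cut at about 8.5% in these data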
ADAM10 inh: inhibits human ADAM10; AID 720582; inhibition, % at 7 µM; 0.62% of 370,000 active; O14672; recombinant ADAM10, EDANS/DABCYL FRET peptide cleavage, 3 h;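 active = inhibition above a per-campaign cutoff equal to the mean of compounds falling between control-based bounds plus 3 SD, cut at about 20% in these data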
Target sequence (O14672 214-748 limits assumed): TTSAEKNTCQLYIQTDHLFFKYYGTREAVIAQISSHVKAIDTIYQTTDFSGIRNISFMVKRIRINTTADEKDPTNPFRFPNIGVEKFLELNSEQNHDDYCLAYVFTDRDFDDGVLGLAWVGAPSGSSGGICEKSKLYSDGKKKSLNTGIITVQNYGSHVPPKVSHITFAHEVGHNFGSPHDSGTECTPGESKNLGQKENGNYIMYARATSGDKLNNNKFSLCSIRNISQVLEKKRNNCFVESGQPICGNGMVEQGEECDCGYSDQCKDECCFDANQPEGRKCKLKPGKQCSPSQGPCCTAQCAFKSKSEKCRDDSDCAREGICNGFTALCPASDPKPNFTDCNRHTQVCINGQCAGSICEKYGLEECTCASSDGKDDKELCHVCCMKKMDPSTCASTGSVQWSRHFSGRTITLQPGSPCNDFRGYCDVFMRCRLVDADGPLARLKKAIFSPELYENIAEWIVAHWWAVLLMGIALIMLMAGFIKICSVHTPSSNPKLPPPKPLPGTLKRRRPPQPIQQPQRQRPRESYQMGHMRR
DDE Tn7 FP inh: inhibitors of Tn7 peptide binding to human fibrin DD(E); FP displacement of FITC-Tn7 peptide from fibrin DD(E); 0% = median of compound wells per plate; inhibition, % at 8.3 µM; 0.13% of 370,000 active; AID 720508;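 active = inhibition above the mean of compounds falling within the control limits plus 3 SD of them, cut at about 14% in these data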
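System: human fibrin DD(E); quantity: Fibrin-DD(E) at 2 µM final; also added: fluorescent Tn7 probe at 0.1 µM; compound dosing: single nominal test concentration of 8.3 µM per compound; schedule: 10 min preincubation, 3 h with tracer, room temperature; detection: fluorescence polarization of the labelled Tn7 tracer; repeats: one replicate per compound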
DDE Tn7 confirm: confirmation of inhibitors of Tn7 binding to human fibrin DD(E); inhibition, % at 8.3 µM; FP displacement of TRITC-Tn7 peptide from DD(E); 0% set at plate's compound-well median; AID 720628; shares compounds with DDE Tn7 FP inh; 5% of 460 active;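 active = inhibition above the campaign cutoff, the mean of compounds within control limits plus 3 SD, cut at about 14% in these data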;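 note: displacers lower polarization since freed probe rises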
DDE Tn7 FP ctr: counter-screen hit for Tn7 peptide-fibrin DD(E) binding disruption. shares compounds with DDE Tn7 FP inh. TRITC-Tn7 probe displacement, fluorescence polarization. inhibition, % at 8.3 µM. 3% of 460 active. AID 720633;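 active = inhibition above the cutoff, the mean of compounds lying between the control bounds plus 3 SD of those compounds, cut at about 17% in these data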
DDE Tn6 FP ctr: counter-screen hit for Tn6 peptide-fibrin DD(E) binding disruption; AID 720621; inhibition, % at 8.3 µM; TRITC-Tn6 fluorescence polarization displacement; 0% = median of compound wells, not DMSO; shares compounds with Tn6 DDE FP; 2% of 680 active;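 active = inhibition above the mean of test compounds lying between the control limits plus 3 SD of those, cut at about 14% in these data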
DDE Tn6 confirm: confirmation of inhibitors of Tn6 binding to human fibrin DD(E); shares compounds with Tn6 DDE FP; FP displacement of TRITC-Tn6 peptide from DD(E); 0% = per-plate median of test wells; inhibition, % at 8.3 µM; 10% of 680 active; AID 720631;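 active = inhibition above the mean of compounds lying within the control limits plus 3 SD, cut at about 16% in these data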
ADAM10 confirm: confirmation of inhibitors of human ADAM10; inhibition, % at 6.95 µM; 1% of 2,100 active; shares compounds with ADAM10 inh; ADAM10 QFRET peptide cleavage, EDANS fluorescence;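 active = inhibition above about 20% chosen separately for each screening run, limit read from the data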
ADAM17 counter: inhibits human ADAM17 in ADAM10 exosite counter-screen. shares compounds with ADAM10 inh. ADAM17 QFRET peptide cleavage, EDANS fluorescence. inhibition, % at 6.95 µM. 0.5% of 2,100 active;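 active = mean triplicate inhibition above the solvent-only control wells' mean plus 3 SD, cut at about 12% in these data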
ADAM10 counter: ADAM10 inhibition, counter-screen for ADAM17 exosite hits; shares compounds with ADAM17 inh; 47% of 2,900 active; inhibition, % at 6.95 µM; recombinant ADAM10, EDANS/DABCYL FRET peptide cleavage, 3 h;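 active = mean inhibition over the triplicate runs exceeds the activity threshold set in the earlier primary screen, cut at about 20% in these data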
ADAM17 confirm: confirmation of inhibitors of human ADAM17 | shares compounds with ADAM17 inh | recombinant ADAM17, EDANS/DABCYL QFRET peptide cleavage | inhibition, % at 6.95 µM | 65% of 2,900 active;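 active = mean inhibition across replicates above the hit cutoff set in the primary screen, cut at about 8.5% in these data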
Of the large screens only hits and unclear results are named; the others gave an inactive call (follow-up assays come after a bar, where shown). A selection: hits, their analogues and other compounds. The true share with any hit is near 1.6%.

Cc1c(C(=O)c2cccc3ccccc23)c2cccc3c2n1[C@H](CN1CCOCC1)CO3	ADAM10 inh 20 | ADAM10 confirm inactive | ADAM17 counter inactive
COC(=O)C(O)(c1ccc(NC(=S)NC(=O)c2ccc(Cl)cc2Cl)c(C)c1)C(F)(F)F (stereo unspecified)	ADAM17 inh 11, ADAM10 inh 23 | ADAM10 confirm inactive | ADAM17 counter inactive | ADAM10 counter 35 | ADAM17 confirm 18
O=C(CN1CCOCC1)c1cccc2ccccc12	none
O=C1C=CC(=O)C2C1C1(Cl)C(Cl)=C(Cl)C2(Cl)C1(Cl)Cl (stereo unspecified)	ADAM10 inh 27 | ADAM10 confirm inactive | ADAM17 counter inactive
CCOC(=O)C1C2c3ccccc3O[C@@]1(C)N=C1SCC(=O)N12 (stereo partly specified)	none
Nc1ccc(N2CCN(Cc3ccccc3Cl)CC2)c(Cl)c1	ADAM10 inh 22 | ADAM10 confirm inactive | ADAM17 counter inactive
CCOC(=O)[C@@H]1[C@H]2COc3ccc(Br)cc3[C@@H]2N2C(=O)N(c3cccc(C)c3)C(=O)[C@]12C	ADAM10 inh 20 | ADAM10 confirm inactive | ADAM17 counter inactive
CN(C)c1ccc(/C=C2/C(=N\O)C3CCN2CC3)cc1	none
O=C(CNC(=O)OCc1ccccc1)NCC(=O)Nc1ccc(Br)cc1C(=O)c1ccccc1	none
CC[C@H](C)[C@@H]1OC(=O)[C@H](C(C)C)N(C)C(=O)[C@H](C(C)C)NC(=O)[C@@H](C)[C@@H](CCCC#CBr)OC(=O)[C@H](C(C)C)N(C)C(=O)C2CCCN2C1=O (stereo partly specified)	none (no result: MT1-MMP act inh)
COC(=O)C(O)(c1ccc(NC(=S)NC(=O)c2ccc(Cl)cc2Cl)cc1)C(F)(F)F (stereo unspecified)	none
CCOC(=O)c1c(C)n(Cc2ccccc2)c2ccc(OCC(O)Cn3nc(C)cc3C)cc12 (stereo unspecified)	ADAM17 inh 12, ADAM10 inh 33 | ADAM10 confirm inactive | ADAM17 counter inactive
O=C(CNC(=O)OCc1ccccc1)Nc1ccc(Br)cc1C(=O)c1ccccc1	ADAM10 inh 20 | ADAM10 confirm inactive | ADAM17 counter inactive
COC(=O)C1=C(c2cccc(OCc3ccccc3)c2)C[C@@H]2CC[C@H]1N2C(=O)NCCOc1ccc(OC)cc1	ADAM17 inh 10, ADAM10 inh 26 | ADAM10 confirm inactive | ADAM17 counter inactive | ADAM10 counter inactive | ADAM17 confirm 14
C[C@]12CCC3C(CC[C@H]4C[C@@H](O)CC[C@]34C)C1C[C@@H](O)[C@]2(C)O (stereo partly specified)	none
COC(=O)C1=C(c2ccc(-c3ccccc3)c(F)c2)C[C@@H]2CC[C@H]1N2C(=O)NCCNC(C)=O	none
C1CCC(NC2CCCCC2)CC1	none
COC(=O)C1=C(c2ccc(-c3ccccc3)c(F)c2)C[C@@H]2CC[C@H]1N2C(=O)NCCOc1ccc(OC)cc1	ADAM17 inh 22, ADAM10 inh 40 | ADAM10 confirm inactive | ADAM17 counter inactive | ADAM10 counter 21 | ADAM17 confirm 12
COC1C(C)OC(OC2CC(C)(O)Cc3cc4c(c(O)c32)C(=O)c2c(O)cc3c(c2C4=O)OC2OC3(C)C(O)C(N(C)C)C2O)C(OC)C1(C)OC (stereo unspecified)	Tn6 DDE FP 88, DDE Tn7 FP inh 14 | DDE Tn7 confirm inactive | DDE Tn7 FP ctr 54 | DDE Tn6 FP ctr inactive | DDE Tn6 confirm 54
O=C(Nc1ccc(C(=O)O)cc1)Oc1ccc(N(CCCl)CCCl)cc1	none
Cc1cc(N=Nc2ccccc2C)ccc1N	ADAM10 inh 23 | ADAM10 confirm inactive | ADAM17 counter inactive
CCN(c1ccc(C(O)(C(=O)OC)C(F)(F)F)cc1)S(=O)(=O)c1ccccc1 (stereo unspecified)	none
COC(=O)C1=C(c2cc3ccccc3s2)C[C@@H]2CC[C@H]1N2C(=O)N1CCOCC1	none
CN(C)c1ccc(/C=C/c2cc[n+](C)c3ccccc23)cc1	Tn6 DDE FP 30 | DDE Tn6 FP ctr inactive | DDE Tn6 confirm inactive
CCOC(=O)C(O)(c1ccc(N(CC)S(=O)(=O)c2ccccc2)cc1)C(F)(F)F (stereo unspecified)	ADAM17 inh 14, ADAM10 inh 27 | ADAM10 confirm inactive | ADAM17 counter inactive | ADAM10 counter inactive | ADAM17 confirm inactive
ClCCN1CCSCC1	none
Cc1ccc(/C=C2\C(=O)NC(=S)N(c3ccccc3F)C2=O)s1	Tn6 DDE FP 20 | DDE Tn6 FP ctr inactive | DDE Tn6 confirm inactive
Cc1ccc(/C=C2\C(=O)NC(=S)N(c3ccc(F)cc3)C2=O)s1	none
C[C@]12CCC3C(CC[C@H]4C[C@@H](O)CC[C@]34C)C1CC[C@@]2(O)C(F)(F)F (stereo partly specified)	Tn6 DDE FP 16 | DDE Tn6 FP ctr inactive | DDE Tn6 confirm inactive
CCC(C#N)(CC)P(=S)(c1ccccc1)c1ccccc1	Tn6 DDE FP 16 | DDE Tn6 FP ctr inactive | DDE Tn6 confirm inactive
CC1=C2[C@H]3OC(=O)[C@@H](C)[C@@H]3CC[C@@]2(C)C=CC1=O	none
Cc1cnc[nH]1	none
